The source made the active and inactive calls.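 How the source made its calls: active means IC50 no more than ten times the top valid dose, with luminescence dropping as cells die; inconclusive means flat curve losing 30 to 70% of signal, or poor fit; inactive means the rest, including signal rises.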
How the values were obtained:
[1] = cell viability loss over short exposure – CellTiter-Glo, 3 h, dry powder, cytotoxicity control for SR-BI HDL uptake inhibitor project, dose response (AID 540246); settings: ldlA[mSR-BI] CHO cells viability, CellTiter-Glo ATP, 3 h
In short: (§1)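 Test system: ldlA[mSR-BI] cells. Buffer or medium: Ham's F12 growth medium containing 10% FCS. Compound: eight doses per compound. Times: 3 h compound exposure of cells at 37 °C. Technique: cell Titer Glo ATP luminescence. Read-out: IC50 for loss of cell viability fitted from dose series.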

[2] = tested on: ldlA[mSR-BI] CHO cells viability, CellTiter-Glo ATP, 3 h; experiment: as above
In short: as §1

| SMILES | activity change, negative = cytotoxicity ([1]; at 35 µM (top of the series)) | other results |
| --- | --- | --- |
| CC(C)(C)NC(=O)N1CCN(c2ncccc2C(F)(F)F)CC1 | 5.12% (inactive) |  |
| C[C@H]1CN([C@@H](C)CO)C(=O)c2cccc(NC(=O)Nc3ccccc3)c2O[C@@H]1CN(C)Cc1ccc(Cl)c(Cl)c1 |  | IC50 [2]: 66.5 µM |
| Cc1cc(C)c2c(c1)NC(c1cc3c(cc1Br)OCO3)C1CC=CC21 (stereo not given) | -1.84% (inactive) |  |
| C[C@@H]1CN([C@H](C)CO)C(=O)Cc2cc(NC(=O)Cc3cn(C)c4ccccc34)ccc2O[C@H]1CN(C)S(=O)(=O)c1ccc(F)cc1 | -1% (inactive) |  |
| O=C(Nc1ccccc1Cl)c1ccccc1NS(=O)(=O)c1ccccc1 | 0.062% (inactive) |  |
| Cc1ccc2oc(-c3cccc(NC(=O)c4cc(-n5cnnc5)ccc4Cl)c3)nc2c1 |  | IC50 [2]: 31.7 µM |
| Cc1cc(SC(C)C(=O)Nc2ncc(Cl)cc2Cl)nc2ccccc12 (stereo not given) | -7.81% (inactive) |  |
| CC(OC(=O)c1cccc(NS(C)(=O)=O)c1)C(=O)Nc1ccc(N2CCOCC2)cc1 (stereo not given) | -2.45% (inactive) |  |
| N#Cc1sc2nc(C3CC3)cc(-c3ccc(Cl)cc3)c2c1N | -2.17% (inactive) |  |
| C[C@H]1CN([C@@H](C)CO)C(=O)c2cccc(N(C)C)c2O[C@@H]1CN(C)Cc1ccc(Cl)c(Cl)c1 | -9.85% (inactive) |  |
| COc1cccc(-c2csc(N3CCN(C(=S)Nc4cccc(Cl)c4)CC3)n2)c1 | -1.79% (inactive) |  |
| C[C@H]1CN([C@@H](C)CO)C(=O)c2cc(NC(=O)Cc3cn(C)c4ccccc34)ccc2O[C@@H]1CN(C)S(=O)(=O)c1ccc(F)cc1 | 6.2% (inactive) |  |
| Cc1cc(C)n(CC(=O)NC2CCCc3c2cnn3-c2ccc(C)c(C)c2)n1 (stereo not given) | 0.308% (inactive) |  |
| C[C@H](CO)N1C[C@H](C)[C@H](CN(C)S(=O)(=O)c2ccc(F)cc2)Oc2ccc(NC(=O)CCC(F)(F)F)cc2C1=O | 0.245% (inactive) |  |
| CCOC(=O)N1CCC(NC(=O)c2ccc3c(c2)N(Cc2ccc(F)cc2)CCS3)CC1 | -2.37% (inactive) |  |
| COc1ccc(-c2nnn(CC(=O)N(C3CCCCC3)C(C)C(=O)NC3CCCC3)n2)cc1OC (stereo not given) |  | IC50 [2]: > 35 µM (inactive) |
| COC(=O)c1cn(C(=O)c2cccc3ccccc23)c2ccccc12 | -9.72% (inactive) |  |
| CCOC(=O)Nc1cccc(NC(=O)c2cc(OC)cc(OC)c2)c1 |  | IC50 [2]: > 35 µM (inactive) |
| O=C(Nc1cc(Cl)ccc1Cl)c1cc(Cl)ccc1NS(=O)(=O)c1ccc(Cl)c([N+](=O)[O-])c1 |  | IC50 [2]: > 35 µM (inactive) |
| C[C@H]1CN([C@@H](C)CO)C(=O)c2cccc(NC(=O)Nc3ccccc3)c2O[C@@H]1CN(C)Cc1ccc(C(F)(F)F)cc1 | 0.509% (inactive) |  |

| SMILES | activity change, negative = cytotoxicity ([1]; at 35 µM (top of the series)) | other results |
| --- | --- | --- |
| CNC[C@@H]1Oc2ccc(NC(=O)Cc3cn(C)c4ccccc34)cc2C(=O)N([C@H](C)CO)C[C@H]1C | -2.77% (inactive) |  |
| O=C(Nc1ccc(-c2nc3cc(NC(=O)c4ccc(NC(=O)c5cccc6ccccc56)cc4)ccc3[nH]2)cc1)c1ccc(NC(=O)c2cccc3ccccc23)cc1 | -0.376% (inactive) |  |
| O=C(Nc1ccc(-c2nc3ccc(NC(=O)c4ccccc4[N+](=O)[O-])cc3[nH]2)cc1)c1ccccc1[N+](=O)[O-] | 6.25% (inactive) |  |
| O=C(Nc1cccc(NC(=O)c2cc([N+](=O)[O-])ccc2Cl)n1)c1cc([N+](=O)[O-])ccc1Cl | -3.61% (inactive) |  |
| COc1ccc(OC)c(CCNC(=O)c2ccc3c(c2)N(Cc2ccc(F)cc2)CCS3)c1 | -8.19% (inactive) |  |
| Cc1cc(C(=O)C(C)OC(=O)C2=NNC(=O)CC2)c(C)n1-c1ccc(OC(F)F)cc1 (stereo not given) |  | IC50 [2]: > 35 µM (inactive) |
| C[C@@H]1CN([C@H](C)CO)C(=O)c2cc(NC(=O)Cc3cn(C)c4ccccc34)ccc2O[C@H]1CN(C)S(=O)(=O)c1ccc(F)cc1 | 3.35% (inactive) |  |
| CCOc1ccccc1/C=C/c1onc(C)c1S(=O)(=O)N1CCC(C(=O)NC(C)(C)C)CC1 |  | IC50 [2]: > 35 µM (inactive) |
| C[C@H]1CN([C@@H](C)CO)C(=O)c2cccc(NC(=O)Nc3ccccc3)c2O[C@@H]1CN(C)S(C)(=O)=O | -2.86% (inactive) |  |
| C[C@H](CO)N1C[C@H](C)[C@H](CN(C)S(=O)(=O)c2ccc(F)cc2)Oc2ccc(NC(=O)Cc3cn(C)c4ccccc34)cc2C1=O | -7.27% (inactive) |  |
| C[C@H](CO)N1C[C@H](C)[C@H](CN(C)S(=O)(=O)c2ccc(F)cc2)Oc2ccc(NC(=O)Cc3ccccc3)cc2C1=O | 2.52% (inactive) |  |
| C[C@H](CO)N1C[C@H](C)[C@@H](CN(C)S(=O)(=O)c2ccc(F)cc2)Oc2ccc(NC(=O)Cc3cn(C)c4ccccc34)cc2C1=O | 4.04% (inactive) |  |
| O=C(Nc1ccc(-c2nc3ccc(NC(=O)c4ccc(Cl)cc4)cc3[nH]2)cc1)c1ccc(Cl)cc1 | 5.01% (inactive) |  |
| C[C@@H]1CN([C@H](C)CO)C(=O)c2cc(NC(=O)Cc3cn(C)c4ccccc34)ccc2O[C@H]1CN(C)C(=O)Nc1ccc(F)cc1 | 0.369% (inactive) |  |
| C[C@H](CO)N1C[C@H](C)[C@H](CN(C)S(=O)(=O)c2ccc(F)cc2)Oc2ccc(NS(C)(=O)=O)cc2C1=O | -0.83% (inactive) |  |
| O=C(Nc1cc(Cl)ccc1Cl)c1cc(Br)ccc1NS(=O)(=O)c1ccc(Cl)c([N+](=O)[O-])c1 | -7.81% (inactive) |  |
| O=C(Nc1ccc(-c2nc3cc(NC(=O)c4ccccc4[N+](=O)[O-])ccc3o2)cc1)c1ccccc1[N+](=O)[O-] | 9.71% (inactive) |  |
| CCc1sc(N2C(=O)C3C4CCC(C4=C(C)C)C3C2=O)nc1-c1ccccc1 (stereo not given) | 3.35% (inactive) |  |
| C[C@@H]1CN([C@H](C)CO)C(=O)c2cc(NC(=O)Cc3cn(C)c4ccccc34)ccc2O[C@H]1CN(C)S(C)(=O)=O | 0.836% (inactive) |  |
| Nc1ccc(C(=O)Nc2ccc(-c3nc4ccc(NC(=O)c5ccc(N)cc5)cc4[nH]3)cc2)cc1 | 11.1% (inactive) |  |

| SMILES | activity change, negative = cytotoxicity ([1]; at 35 µM (top of the series)) | other results |
| --- | --- | --- |
| C[C@H]1CN([C@@H](C)CO)C(=O)c2cccc(NC(=O)Nc3ccccc3)c2O[C@@H]1CN(C)Cc1ccccc1 | 6.56% (inactive) |  |
| CC(C)OCCCNC(=O)c1ccc(C2SCC(=O)N2Cc2ccco2)cc1 (stereo not given) | 0.099% (inactive) |  |
| C[C@@H]1CN([C@@H](C)CO)C(=O)c2cc(NC(=O)Cc3cn(C)c4ccccc34)ccc2O[C@@H]1CN(C)S(=O)(=O)c1ccc(F)cc1 | 6.07% (inactive) |  |
| C[C@@H]1CN([C@@H](C)CO)C(=O)c2cc(NC(=O)Cc3cn(C)c4ccccc34)ccc2O[C@H]1CN(C)S(=O)(=O)c1ccc(F)cc1 | -10.2% (inactive) |  |
| C[C@H]1CN([C@@H](C)CO)C(=O)c2cc(NC(=O)Nc3ccccc3)ccc2O[C@@H]1CN(C)Cc1ccc(Cl)c(Cl)c1 | -3.65% (inactive) |  |
| C[C@H]1CN([C@@H](C)CO)C(=O)c2cccc(NC(=O)Nc3ccc(F)cc3)c2O[C@@H]1CN(C)Cc1ccc(Cl)c(Cl)c1 |  | IC50 [2]: 48.1 µM |
| C[C@@H]1CN([C@H](C)CO)C(=O)c2cc(NC(=O)Cc3cn(C)c4ccccc34)ccc2O[C@@H]1CN(C)S(=O)(=O)c1ccc(F)cc1 | 4.76% (inactive) |  |
| CCc1cc2cc3c(cc2nc1SCC(=O)OC(C)C)OCO3 | 0.059% (inactive) |  |
| O=C(Nc1ccc(-c2nc3ccc(NC(=O)c4ccccc4)cc3[nH]2)cc1)c1ccccc1 |  | IC50 [2]: 37.8 µM |
| O=C(Nc1ccc(-c2nc3cc(NC(=O)c4ccccc4Cl)ccc3o2)cc1)c1ccccc1Cl | 15.2% (inactive) |  |
| C[C@@H]1CN([C@H](C)CO)C(=O)c2cc(NC(=O)Cc3cn(C)c4ccccc34)ccc2O[C@H]1CN(C)S(=O)(=O)c1ccccc1 | 1.67% (inactive) |  |
| C[C@@H]1CN([C@H](C)CO)C(=O)c2cc(NC(=O)Cc3cn(C)c4ccccc34)ccc2O[C@H]1CN(C)S(=O)(=O)c1ccc(Cl)cc1 | 1.29% (inactive) |  |
| O=C(Nc1cc(C(F)(F)F)ccc1Cl)c1ccccc1NS(=O)(=O)c1ccc(Cl)cc1 | 4.37% (inactive) |  |
| COc1ccc([C@H]2CC(=O)C=C(c3cccc4c3sc3ccccc34)C2)cc1OC | 3.09% (inactive) |  |
| CCC(=O)N1CCc2cc(-c3csc(NC(=O)c4ccco4)n3)ccc21 | -3.84% (inactive) |  |
| C[C@H]1CN([C@@H](C)CO)C(=O)c2cc(NC(=O)Cc3cn(C)c4ccccc34)ccc2O[C@H]1CN(C)S(=O)(=O)c1ccc(F)cc1 |  | activity change, negative = cytotoxicity ([1]; at 30 µM (top of the series)): -3.79% (inactive) |
| C[C@H]1CN([C@@H](C)CO)C(=O)c2cccc(NC(=O)Nc3ccccc3)c2O[C@@H]1CN(C)C | -3.85% (inactive) |  |
| C[C@H]1CN([C@@H](C)CO)C(=O)c2cccc(NS(C)(=O)=O)c2O[C@@H]1CN(C)Cc1ccc(Cl)c(Cl)c1 | 7.9% (inactive) |  |
| CCn1c(COc2c(C)cccc2C)nnc1SCC(=O)N1CCN(c2ccccc2)CC1 | -2.44% (inactive) |  |
| CC(C)NC(=O)Nc1cccc2c1O[C@H](CN(C)Cc1ccc(Cl)c(Cl)c1)[C@@H](C)CN([C@@H](C)CO)C2=O | 3.16% (inactive) |  |
